Active and inactive are the calls of the source. The calls are words filed in the database; no cut-off is given here. Where only a bound is given, the exact number is not on record here.

For 3 compounds, IC50 and inhibition results are on record in ChEMBL document CHEMBL4251665, “Ca2+-Signal Transduction Inhibitors, Kujiol A and Kujigamberol B, Isolated from Kuji Amber Using a Mutant Yeast” (J Nat Prod, 2018).

One assay has as its system WI-38. Put plainly: Cytotoxicity against human WI38 cells after 48 hrs by MTT assay. Type of assay: cell-based. Particulars: WI-38, 48 h. The gist of the method: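 WI-38 human diploid lung fibroblasts cultured in DMEM at 5 × 10^3 cells/well, then tested for cytotoxicity.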
For a further assay, the system named is Saccharomyces cerevisiae. Put plainly: Inhibition of calcium signal transduction pathway in Saccharomyces cerevisiae YNS17 assessed as growth restoration. Format: functional, organism-based. In short, it runs like this:
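Mutant S. cerevisiae YNS17 plate assay. Samples dissolved in MeOH and spotted on plates; growth-restored zones scored over 0.5 to 0.13 μg/spot. Positive control: FK506 at 2.5 ng/spot.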

Assay [1] has as its target T1, Glycogen synthase kinase-3 beta (Homo sapiens, UniProt P49841). Put plainly: Inhibition of human GSK-3beta using peptide substrate.
The next assay deals with HL-60. In words: Cytotoxicity against human HL60 cells after 48 hrs by MTT assay. Type of assay: cell-based. The following applies: HL-60, 48 h. In short, it runs like this: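 HL60 cells grown in RPMI 1640 with 10% heat-inactivated FBS and penicillin (50 units/mL)–streptomycin (50 μg/mL). Exposed to samples for 48 h at 37 °C, humidified, 5% CO2. Viability read by MTT assay; IC50 derived.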

The species entered for assay [2] is Homo sapiens. Put plainly: Inhibition of calcineurin (unknown origin) using DLDVPIPGRFDRRVpSVAAE as substrate by malachite green based colorimetric method.
For assay [3], the species on record is Homo sapiens. In words: Inhibition of calcineurin (unknown origin) at 200 uM using DLDVPIPGRFDRRVpSVAAE as substrate by malachite green based colorimetric method.
The target of assay [4] is T1, Glycogen synthase kinase-3 beta. Put plainly: Inhibition of human GSK-3beta at 200 uM using peptide substrate.
Target sequence in this assay (P49841 whole entry, looked up): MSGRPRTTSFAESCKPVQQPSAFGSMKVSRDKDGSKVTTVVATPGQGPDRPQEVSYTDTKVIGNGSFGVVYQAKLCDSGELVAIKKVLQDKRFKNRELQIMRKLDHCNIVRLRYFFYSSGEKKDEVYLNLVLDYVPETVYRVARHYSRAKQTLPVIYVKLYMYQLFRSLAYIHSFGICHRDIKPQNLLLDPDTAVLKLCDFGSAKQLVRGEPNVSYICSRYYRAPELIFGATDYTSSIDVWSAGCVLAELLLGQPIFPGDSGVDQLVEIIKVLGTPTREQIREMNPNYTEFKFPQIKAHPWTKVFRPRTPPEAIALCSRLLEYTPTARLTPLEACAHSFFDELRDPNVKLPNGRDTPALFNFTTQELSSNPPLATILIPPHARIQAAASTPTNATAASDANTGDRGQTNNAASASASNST

Turning to `Cc1ccc2c(c1)CC[C@H]1[C@@](C)(CO)CCC[C@]21C`, the IC50 with WI-38 was more than 50 µM; in assay [1] it was 178 µM; with HL-60, 7.1 µM. The inhibition entry (with Saccharomyces cerevisiae; in assay [1]; in the assay filed under Homo sapiens [2]) was “Dose-dependent effect” throughout.
In turn, `Cc1ccc2c(c1CCC(C)C)CCC[C@]2(C)CO` [KUJIGAMBEROL] showed a 50% inhibitory concentration (IC50) with WI-38 of more than 50 µM.
As to `Cc1ccc2c(c1CCC(C)(C)O)CCCC2(C)C`, the 50% inhibitory concentration (IC50) with WI-38 was more than 50 µM; in the assay with HL-60, 41.7 µM. For the same compound, the inhibition result (in the assay filed under Homo sapiens [3]; in assay [4]) was “inactive” throughout. In the assay on Saccharomyces cerevisiae, the inhibition result was “Dose-dependent effect”.
